Most compounds without a hit are left out; they make up all but 3.5% or so of the library.
Cneo AK release: Cryptococcus neoformans cell lysis inducers, primary screen, AK release luminescence, single concentration; AID 651654, 2012; C. neoformans lysis, adenylate kinase release luminescence, 4 h; normalised: neutral wells 0, clomiphene wells 100; actives 0.2% (n = 360,000); lysis activity, % at 15 µM;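 active = mean lysis activity across replicates of at least 80%, whatever share of replicates individually reach that level; inactive = mean lysis activity below 80%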
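Schedule: static 4 h at 37 °C with compound, 1 h detection; system: C. neoformans cells; benchmarks: Clomiphene as positive control; buffer or medium: fresh YPD medium; measure: luminescence rise reflecting yeast cell lysis; measured by: luminescent adenylate kinase detection reagent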
PGC1a acetyl inh: inhibitors of PGC1a acetylation signal, primary screen, cell-based, U2OS, AlphaScreen, inhibitor mode. inhibition, % at 15.6 µM. AID 651687, 2012. AlphaScreen anti-acetyl-lysine; with virally co-expressed GCN5 acetyltransferase. actives 0.17% (n = 350,000);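 active = every replicate shows inhibition of at least 40%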;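 also: 0% = neutral control wells and 100% = positive control wells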
rRNA inh HTS: reduced GFP signal of wild-type E. coli, primary screen, bacterial rRNA inhibitor project, GFP/RFP fluorescence, OD600, single point; E. coli WT GFP vs humanized-ribosome RFP mutants, 24 h; hits give low values; DMSO median 0, no signal -100; GFP signal change (wild-type ribosome), % (no concentration beside the values); actives 1.6% (n = 350,000); AID 720706, 2013;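 active = significant combined selectivity score with lowered wild-type GFP, culture density cut under 30%, mutant RFP and density less affected; inactive = any of these conditions unmet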
FGF22 binding: binders of human FGF22 protein, primary screen, FGF22 synaptogenesis inhibitor project, biophysical, thermal shift, single point; recombinant FGF22 thermal shift, SYPRO orange fluorescence; percent of sucrose octasulfate shift, DMSO zero; activity (Tm shift, normalised), % at 9.99 µM; AID 651658, 2012; actives 1.5% (n = 340,000);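 active = mean Tm shift, scaled 0 neutral to 100 positive control, at about 1.3% or above, every replicate too, limit read from the data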
ERAP1 HTS inh: human ERAP1 aminopeptidase inhibitors, primary screen, biochemical, single point, plate reader | Endoplasmic reticulum aminopeptidase 1 (Homo sapiens), Q9NZ08 | recombinant ERAP1, Leu-AMC fluorescence, 60 min | inhibition, % at 10.7 µM | actives 0.15% (n = 340,000) | AID 652197, 2013;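 active = mean replicate inhibition of at least 30%, or all replicates individually reaching that 30% level; inactive = mean below 30% and not every replicate reaching it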;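 also: 0% = neutral control wells and 100% = L-leucinethiol positive control wells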
HIV Env fusion: inhibitors of HIV-1 Env-driven cell-cell fusion, primary screen, HeLa-JRFL effector, CEM21 target cells, luciferase. inhibition, % at 12.3 µM. actives 1.1% (n = 360,000);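 active = mean replicate inhibition score of at least 50 and every replicate individually at or above 50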;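 also: 0% = plate neutral controls and 100% = maraviroc near 300 nM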
The depositor's hits bear a star; [ ] = remark or other dose.

CCC(=O)N1N=C(c2ccccc2)CC1c1ccccc1 (stereo unspecified) was read as Cneo AK release -4, PGC1a acetyl inh -1, rRNA inh HTS -10, FGF22 binding 0, ERAP1 HTS inh -3 and HIV Env fusion 3.
Cc1ccc(NS(=O)(=O)c2ccc3c(c2)NC(=O)CCS3)c(C)c1 was read as Cneo AK release 0, PGC1a acetyl inh 10, rRNA inh HTS -33*, FGF22 binding 0, ERAP1 HTS inh 1 and HIV Env fusion 11.
`CCc1ccc(C(=O)CN2C(=O)NC(C)(c3ccc(C)cc3)C2=O)cc1` (stereo unspecified) gave Cneo AK release 4, PGC1a acetyl inh 16, rRNA inh HTS 0, FGF22 binding 43*, ERAP1 HTS inh -2 and HIV Env fusion 69*.
`Cc1nc(N2CCCCC2)sc1C(=O)c1ccc(SCCO)c([N+](=O)[O-])c1` gave Cneo AK release 0, PGC1a acetyl inh 22, rRNA inh HTS -20*, FGF22 binding 0, ERAP1 HTS inh -6 and HIV Env fusion -24.
O=C(/C=C/c1ccccc1)Nc1cccc(C(=O)O)c1 was read as PGC1a acetyl inh -12, rRNA inh HTS 8, FGF22 binding 0, ERAP1 HTS inh -8 and HIV Env fusion 78*.
Screening CSc1ncccc1C(=O)OCC(=O)NCc1ccc2c(c1)OCO2 returned PGC1a acetyl inh 7, FGF22 binding 43*, ERAP1 HTS inh -5 and HIV Env fusion -32.
`Cc1cc(C)c(NS(=O)(=O)c2ccccc2)c(C)n1` gave rRNA inh HTS 5, FGF22 binding 43*, ERAP1 HTS inh -2 and HIV Env fusion 35.
For O=C(CSc1n[nH]c(=O)[nH]c1=O)NC1CC1 the results were PGC1a acetyl inh 9, rRNA inh HTS 11, FGF22 binding 44*, ERAP1 HTS inh -2 and HIV Env fusion -5.
`C[C@H]1CN([C@@H](C)CO)C(=O)Cc2cc(NC(=O)Nc3cccc4ccccc34)ccc2O[C@H]1CN(C)Cc1ccc(C(=O)O)cc1` gave Cneo AK release 8, PGC1a acetyl inh -2, rRNA inh HTS -2, FGF22 binding 0 and ERAP1 HTS inh -14.
Screening CCCNC(=O)C[C@@H]1C[C@@H]2c3cc(NC(=O)Nc4ccccc4F)ccc3O[C@@H]2[C@H](CO)O1 returned Cneo AK release -2, PGC1a acetyl inh -8, rRNA inh HTS 2, FGF22 binding 0, ERAP1 HTS inh 1 and HIV Env fusion 2[16.7 µM].
For Cc1cccc(C(=O)Nc2cccc(C(=O)N/N=C/c3ccc4c(c3)OCO4)c2)c1 the results were Cneo AK release -2, rRNA inh HTS 6, FGF22 binding 0, ERAP1 HTS inh 1 and HIV Env fusion -10.
`O=c1[nH]c(SCCOc2ccccc2)nc2ccccc12` gave Cneo AK release 0, PGC1a acetyl inh -2 and HIV Env fusion -128.
`CCN(CC(=O)NCc1cccs1)C(=O)CCCOc1ccc(C(C)(C)C)cc1` gave Cneo AK release -1, rRNA inh HTS -23, FGF22 binding 0, ERAP1 HTS inh 0 and HIV Env fusion 13.
Cc1onc(-c2ccccc2)c1C(=O)Nc1ccc(Br)cc1Cl was read as Cneo AK release -1, PGC1a acetyl inh 1, rRNA inh HTS 9, FGF22 binding 0, ERAP1 HTS inh 0 and HIV Env fusion 86*.
Screening COC(=O)c1sc(NC(=O)CSc2nnc(C(C)C)n2C)nc1C returned Cneo AK release 13.
For CCN(CC(=O)NCc1cccs1)CC(=O)Nc1c(Cl)ccc(C)c1Cl the results were Cneo AK release -3, rRNA inh HTS -1, FGF22 binding 0, ERAP1 HTS inh 1 and HIV Env fusion 13.
Screening COc1cccc(Cn2cnc(-c3ccccc3OC)c2C2CC2)c1 returned rRNA inh HTS -46, FGF22 binding 43*, ERAP1 HTS inh 0 and HIV Env fusion -10.
Cc1ccc(-n2nnnc2-c2ccccc2Br)cc1 was read as Cneo AK release 0, PGC1a acetyl inh 5, rRNA inh HTS -28*, FGF22 binding 0, ERAP1 HTS inh 0 and HIV Env fusion -21.
Screening COc1cccc(C(=O)O/N=C(\C)c2cnccn2)c1 returned PGC1a acetyl inh 8, rRNA inh HTS -7, FGF22 binding 0, ERAP1 HTS inh -3 and HIV Env fusion 1.
For CC(/C=C/c1ccc(O)cc1)=NNc1ccccc1 the results were Cneo AK release -2, PGC1a acetyl inh 2, rRNA inh HTS -21*, FGF22 binding 1, ERAP1 HTS inh -5 and HIV Env fusion -5.
O=C(CSc1nc(-c2ccccc2)c(-c2ccccc2)[nH]1)N1CCN(S(=O)(=O)c2ccccc2)CC1 was read as Cneo AK release 2, PGC1a acetyl inh 1 and HIV Env fusion 84*.
Screening O=C(NCc1ccco1)c1ccc(Cn2c(=O)c3ccccc3n(Cc3cccc(F)c3)c2=O)cc1 returned Cneo AK release 0 and HIV Env fusion 85*.
CC(C)NC(=O)Nc1ccc2c(c1)C(=O)N([C@H](C)CO)C[C@H](C)[C@@H](CN(C)C(=O)c1ccncc1)OCCCC[C@@H](C)O2 was read as PGC1a acetyl inh -5, rRNA inh HTS -2 and HIV Env fusion 10[16.7 µM].
CCN1[C@@H]2c3ccc(-c4cccnc4)c(=O)n3C[C@@H]2[C@@H](CO)[C@@H]1C(=O)NCc1ccccc1 was read as Cneo AK release -5, rRNA inh HTS -2, FGF22 binding 0 and ERAP1 HTS inh 2.
Screening CC1CC(C)(C)N2C(=O)C3(Nc4ccccc4S3)c3cccc1c32 (stereo unspecified) returned Cneo AK release 22 and PGC1a acetyl inh -5.
`COc1cccc(CNC(=O)COC(=O)c2c(NC(C)=O)sc(C)c2C)c1` gave Cneo AK release 2, PGC1a acetyl inh -18, rRNA inh HTS 14, FGF22 binding 43* and ERAP1 HTS inh -2.
For c1cnc2ccc(C(c3nnnn3C3CCCCC3)N3CCN(C4CCCCC4)CC3)cc2c1 (stereo unspecified) the results were Cneo AK release -1, PGC1a acetyl inh 2 and HIV Env fusion -33.
COc1ccc(CCNc2ccc(N3C(=O)CC(C)C3=O)cc2[N+](=O)[O-])cc1 (stereo unspecified) was read as PGC1a acetyl inh 0, rRNA inh HTS 0, FGF22 binding 0, ERAP1 HTS inh -1 and HIV Env fusion -3.

Screening data from PubChem BioAssay.
